Calls of active or inactive are those of the source. No cut-off for these calls is given here.
Legend:
[1] = tested on: CAL-27; test: Potentiation of 0.316 uM cisplatin-induced cytotoxicity against human CAL27 cells assessed as decrease in cell viability by measuring combination index at 500 uM preincubated for 48 hrs followed by cisplatin treatment measured after 72 hrs by MTT assay; assay type: functional; settings: in the assay text read “at 500 nM” for “at 500 uM”
Method in brief: (§1)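 Cal27 and cisplatin-resistant Cal27CisR cells were preincubated with the HDAC inhibitor for 48 h, then given cisplatin in combination. Viability was read by MTT after 72 h. The combination index was computed by the Chou–Talalay method: CI > 1 is antagonism, CI = 1 is additive, and CI < 0.9 is synergism. Points with fraction affected below 0.20 were flagged.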

[2] = tested on: CAL-27; test: Potentiation of 2 uM cisplatin-induced cytotoxicity against human CAL27 cells assessed as decrease in cell viability by measuring combination index at 300 uM preincubated for 48 hrs followed by cisplatin treatment measured after 72 hrs by MTT assay; assay type: functional; settings: in the assay text read “at 300 nM” for “at 300 uM”
Method in brief: (§2)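 HDAC inhibitor was added 48 h before cisplatin, then cells were exposed to cisplatin for 72 h and viability was read by MTT assay. Combination index was computed by the Chou–Talalay method: CI > 1 is antagonism, CI = 1 additive, CI < 0.9 synergism. Points with fraction affected below 0.20 were flagged.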

[3] = tested on: CAL-27; test: Potentiation of 0.5 uM cisplatin-induced cytotoxicity against human CAL27 cells assessed as decrease in cell viability by measuring combination index at 200 uM preincubated for 48 hrs followed by cisplatin treatment measured after 72 hrs by MTT assay; assay type: functional; method in brief: as §1
[4] = tested on: CAL-27; test: Potentiation of 1 uM cisplatin-induced cytotoxicity against human CAL27 cells assessed as decrease in cell viability by measuring combination index at 200 uM preincubated for 48 hrs followed by cisplatin treatment measured after 72 hrs by MTT assay; assay type: functional; method in brief: as §1
[5] = tested on: CAL-27; test: Potentiation of 0.316 uM cisplatin-induced cytotoxicity against human CAL27 cells assessed as decrease in cell viability by measuring combination index at 200 uM preincubated for 48 hrs followed by cisplatin treatment measured after 72 hrs by MTT assay; assay type: functional; settings: in the assay text read “at 200 nM” for “at 200 uM”; method in brief: as §1
[6] = biological target: T1, Histone deacetylase 1/6 (Homo sapiens) (UniProt Q13547+Q9UBN7); test: Inhibition of HDAC1/HDAC6 in human Cal27CisR cells assessed as potentiation of 20 uM cisplatin-induced cytotoxicity by measuring combination index at 200 nM preincubated for 48 hrs followed by cisplatin treatment measured after 72 hrs by MTT assay
[7] = tested on: CAL-27; test: Potentiation of 5 uM cisplatin-induced cytotoxicity against human CAL27 cells assessed as decrease in cell viability by measuring combination index at 400 uM preincubated for 48 hrs followed by cisplatin treatment measured after 72 hrs by MTT assay; assay type: functional; settings: in the assay text read “at 400 nM” for “at 400 uM”; method in brief: as §2
[8] = biological target: T1, Histone deacetylase 1/6 (Homo sapiens); test: Inhibition of HDAC1/HDAC6 in human Cal27CisR cells assessed as potentiation of 20 uM cisplatin-induced cytotoxicity by measuring combination index at 300 nM preincubated for 48 hrs followed by cisplatin treatment measured after 72 hrs by MTT assay
[9] = biological target: T1, Histone deacetylase 1/6 (Homo sapiens); test: Inhibition of HDAC1/HDAC6 in human Cal27CisR cells assessed as potentiation of 3.16 uM cisplatin-induced cytotoxicity by measuring combination index at 2000 nM preincubated for 48 hrs followed by cisplatin treatment measured after 72 hrs by MTT assay
[10] = biological target: T1, Histone deacetylase 1/6 (Homo sapiens); test: Inhibition of HDAC1/HDAC6 in human Cal27CisR cells assessed as potentiation of 1 uM cisplatin-induced cytotoxicity by measuring combination index at 1000 uM preincubated for 48 hrs followed by cisplatin treatment measured after 72 hrs by MTT assay; assay type: cell-based
Method in brief: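 Cal27CisR cells preincubated 48 h with the HDAC inhibitor, then exposed to cisplatin for 72 h. Viability read by MTT. Combination index calculated by the Chou–Talalay method: CI > 1 antagonism, CI = 1 additive, CI < 0.9 synergism. Points with fraction affected below 0.20 are flagged. Values are the mean of three experiments.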

[11] = tested on: CAL-27; test: Potentiation of 0.316 uM cisplatin-induced cytotoxicity against human CAL27 cells assessed as decrease in cell viability by measuring combination index at 900 uM preincubated for 48 hrs followed by cisplatin treatment measured after 72 hrs by MTT assay; assay type: functional; settings: in the assay text read “at 900 nM” for “at 900 uM”; method in brief: as §1
[12] = tested on: CAL-27; test: Potentiation of 5 uM cisplatin-induced cytotoxicity against human CAL27 cells assessed as decrease in cell viability by measuring combination index at 2000 uM preincubated for 48 hrs followed by cisplatin treatment measured after 72 hrs by MTT assay; assay type: functional; settings: in the assay text read “at 2000 nM” for “at 2000 uM”; method in brief: as §2
[13] = biological target: T1, Histone deacetylase 1/6 (Homo sapiens); test: Inhibition of HDAC1/HDAC6 in human Cal27CisR cells assessed as potentiation of 5 uM cisplatin-induced cytotoxicity by measuring combination index at 1500 uM preincubated for 48 hrs followed by cisplatin treatment measured after 72 hrs by MTT assay; assay type: cell-based; method in brief: as §1
[14] = biological target: T1, Histone deacetylase 1/6 (Homo sapiens); test: Inhibition of HDAC1/HDAC6 in human Cal27CisR cells assessed as potentiation of cisplatin-induced apoptosis at 1 uM preincubated for 48 hrs followed by cisplatin treatment for 6 hrs measured after 24 hrs by propidium iodide dye-based flow cytometry (reference value: 20.3%); assay type: cell-based; parameters: scale not given: the % may be the effect or the level left
[15] = biological target: T1, Histone deacetylase 1/6 (Homo sapiens); test: Inhibition of HDAC1/HDAC6 in human Cal27CisR cells assessed as potentiation of 10 uM cisplatin-induced cytotoxicity by measuring combination index at 1000 nM preincubated for 48 hrs followed by cisplatin treatment measured after 72 hrs by MTT assay
[16] = biological target: T1, Histone deacetylase 1/6 (Homo sapiens); test: Inhibition of HDAC1/HDAC6 in human Cal27CisR cells assessed as potentiation of 5 uM cisplatin-induced cytotoxicity by measuring combination index at 900 uM preincubated for 48 hrs followed by cisplatin treatment measured after 72 hrs by MTT assay; assay type: cell-based; method in brief: as §1
[17] = biological target: T1, Histone deacetylase 1/6 (Homo sapiens); test: Inhibition of HDAC1/HDAC6 in human Cal27CisR cells assessed as potentiation of 10 uM cisplatin-induced cytotoxicity by measuring combination index at 900 nM preincubated for 48 hrs followed by cisplatin treatment measured after 72 hrs by MTT assay
[18] = tested on: CAL-27; test: Potentiation of 0.316 uM cisplatin-induced cytotoxicity against human CAL27 cells assessed as decrease in cell viability measuring combination index at 2000 uM preincubated for 48 hrs followed by cisplatin treatment measured after 72 hrs by MTT assay; assay type: functional; settings: in the assay text read “at 2000 nM” for “at 2000 uM”; method in brief: as §1
[19] = tested on: CAL-27; test: Potentiation of cisplatin-induced apoptosis in human CAL27 cells at 0.5 uM preincubated for 48 hrs followed by cisplatin treatment for 6 hrs measured after 24 hrs by propidium iodide dye-based flow cytometry; assay type: functional, cell-based

T1 sequence (Q13547 whole entry, looked up): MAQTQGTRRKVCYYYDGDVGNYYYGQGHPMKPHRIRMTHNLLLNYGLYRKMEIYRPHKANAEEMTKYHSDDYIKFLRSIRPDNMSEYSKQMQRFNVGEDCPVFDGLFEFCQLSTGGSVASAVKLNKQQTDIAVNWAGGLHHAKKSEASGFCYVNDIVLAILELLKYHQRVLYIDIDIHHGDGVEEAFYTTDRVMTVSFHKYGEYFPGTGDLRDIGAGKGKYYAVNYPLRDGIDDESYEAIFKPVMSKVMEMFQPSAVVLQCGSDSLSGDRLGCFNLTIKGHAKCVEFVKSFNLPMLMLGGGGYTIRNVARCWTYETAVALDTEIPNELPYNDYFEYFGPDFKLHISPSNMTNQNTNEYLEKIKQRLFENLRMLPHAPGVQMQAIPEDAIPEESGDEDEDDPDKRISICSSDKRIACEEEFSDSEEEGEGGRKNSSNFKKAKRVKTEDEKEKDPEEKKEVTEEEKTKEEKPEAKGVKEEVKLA
T1 sequence (Q9UBN7 whole entry, looked up): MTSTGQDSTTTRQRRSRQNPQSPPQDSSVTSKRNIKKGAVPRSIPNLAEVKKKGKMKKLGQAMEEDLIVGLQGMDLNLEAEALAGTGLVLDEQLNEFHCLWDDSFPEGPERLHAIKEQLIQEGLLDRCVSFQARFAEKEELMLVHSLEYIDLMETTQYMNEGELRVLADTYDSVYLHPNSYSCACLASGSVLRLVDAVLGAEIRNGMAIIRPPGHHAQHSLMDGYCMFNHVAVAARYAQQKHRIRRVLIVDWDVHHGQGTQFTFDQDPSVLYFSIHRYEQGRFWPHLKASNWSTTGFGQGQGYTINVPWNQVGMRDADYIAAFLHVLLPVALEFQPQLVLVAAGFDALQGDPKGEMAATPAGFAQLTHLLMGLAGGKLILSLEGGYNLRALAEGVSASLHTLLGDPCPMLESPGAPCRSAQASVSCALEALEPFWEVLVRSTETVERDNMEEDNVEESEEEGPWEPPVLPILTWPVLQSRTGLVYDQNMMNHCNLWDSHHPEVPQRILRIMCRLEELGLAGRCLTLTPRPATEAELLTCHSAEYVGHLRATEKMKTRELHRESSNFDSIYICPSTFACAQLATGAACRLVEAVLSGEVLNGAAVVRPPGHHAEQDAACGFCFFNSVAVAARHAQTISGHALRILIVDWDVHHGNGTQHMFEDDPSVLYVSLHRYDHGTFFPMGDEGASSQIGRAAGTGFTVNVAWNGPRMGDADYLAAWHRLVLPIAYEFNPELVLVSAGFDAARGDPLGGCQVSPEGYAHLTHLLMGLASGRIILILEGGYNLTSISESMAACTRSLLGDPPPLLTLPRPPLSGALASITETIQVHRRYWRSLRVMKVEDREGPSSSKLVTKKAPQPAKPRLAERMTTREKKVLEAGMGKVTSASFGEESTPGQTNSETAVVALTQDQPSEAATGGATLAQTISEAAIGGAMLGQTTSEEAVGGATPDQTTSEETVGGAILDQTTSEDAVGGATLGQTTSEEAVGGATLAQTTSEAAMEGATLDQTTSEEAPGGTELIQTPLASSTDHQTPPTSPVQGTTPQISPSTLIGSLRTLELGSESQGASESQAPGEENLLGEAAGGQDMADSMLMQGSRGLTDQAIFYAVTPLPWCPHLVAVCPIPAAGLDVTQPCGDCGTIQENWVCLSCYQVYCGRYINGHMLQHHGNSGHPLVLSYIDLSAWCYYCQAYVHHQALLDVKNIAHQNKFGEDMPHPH

Activity [14] | Structure (SMILES) | CI [1] | CI [2] | CI [3] | CI [4] | CI [5] | CI [6] | CI [7] | CI [8] | CI [9] | CI [10] | CI [11] | CI [12] | CI [13] | CI [15] | CI [16] | CI [17] | CI [18] | Activity [19]
– | COc1cc(NC(=O)NOCCCCCC(=O)NO)c2nc(OC)cc(C)c2c1 | 0.79 | 0.38 | 0.96 | 0.82 | <0.2 | 0.19 | 0.36 | 0.17 | – | – | – | – | – | – | – | – | – | –
56.3% | COc1cc(NC(=O)NOCCCCCC(=O)NO)c2ncccc2c1 | 0.86 | – | – | – | – | – | – | – | 0.6 | 0.85 | 0.77 | 0.66 | 0.47 | 0.49 | 0.52 | 0.43 | 0.92 | –
– | COc1cc(NC(=O)NOCCCCCC(=O)NO)c2nccc(C)c2c1 | – | 0.31 | <0.2 | 0.76 | <0.2 | 0.33 | 0.29 | 0.34 | – | – | – | – | – | – | – | – | – | Active

Reference: ChEMBL document CHEMBL4014350, “Alkoxyurea-Based Histone Deacetylase Inhibitors Increase Cisplatin Potency in Chemoresistant Cancer Cell Lines” (J Med Chem, 2017)
